Shown is part of a subset that was picked to be rich in hits.
T cruzi repl: blocks replication of Trypanosoma cruzi; T. cruzi beta-gal in NIH3T3, luminescence, 90 h; AID 1885; inhibition, % (no concentration beside the values); 300,000 tested, 1.4% active;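 active means mean inhibition across valid replicates above about 55%, limit read from the data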;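 further: signal also drops with host cell toxicity which is not excluded here; 0% = plate median of DMSO wells and 100% = zero luminescence signal; higher percent means less beta-gal luminescence so fewer parasites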
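Incubation – ≥90 h infection period, 3 h prior cell attachment · System – NIH/3T3 fibroblasts plus reporter T. cruzi · Doses – compound pinned at 50 nL/well, DMSO · Read-out basis – percent inhibition of parasite-derived β-gal signal · Signal – luminescent β-galactosidase signal after 60 min lysis · Also added – 5000 T. cruzi trypomastigotes/well · Medium – Low-serum DMEM with 2% FBS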
Lipid droplet: hepatic lipid droplet formation modulation; AML12 mouse hepatocytes, oleate lipid droplets, BODIPY imaging; 240,000 tested, 0.4% active; inhibition, % at 6.5 µM;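 active means lipid droplet intensity inhibited by at least 50%, with more than 500 cells counted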
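Assay system: AML12 hepatocytes (mouse); Probe or stimulus: oleic acid at 100 µM to induce lipid droplet formation; Dosing: compound at 6.5 µM only; Schedule: compound with oleate, overnight; Detection: fluorescence imaging, 20x objective, two fields per well; Measure: % inhibition of lipid droplet signal.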
L major viab: inhibitors of Leishmania major promastigote growth; Leishmania major promastigotes, resazurin fluorescence viability; inhibition, % at 10 µM; 200,000 tested, 9% active; in the data active means inhibition above about 50%;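 further: promastigotes grown with compound for 44 hours at 28 °C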
Redox H2O2 prof: compounds producing H2O2 with reducing agent – biochemical, NIH compound library profiling, artefact control for MLSCN library redox annotation, primary screen. AID 878. activation, % at 10 µM. 200,000 tested, 0.03% active. DTT-dependent redox cycling H2O2, phenol red/HRP absorbance; 100% = 100 µM peroxide control, 0% = buffer;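 active means activation of at least 50% relative to the plate's high and low controls in the primary single-dose screen; inactive means activation below 50%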;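 further: compound incubated with DTT at 0.8 mM final as the reducing agent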
MPTP inh: inhibitors of mitochondrial permeability transition pore | 360,000 tested, 1.4% active | inhibition, % at 10 µM | isolated mouse mitochondria, Ca2+ swelling absorbance, 30 min | AID 602449;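 active means inhibition of 50% or more, scaled per plate between neutral and stimulator controls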;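 further: 0% = DMSO wells given calcium and 100% = 1 mM EGTA wells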
An asterisk follows results filed as active; ? = inconclusive; / = no result shown.

SMILES	T cruzi repl	Lipid droplet	L major viab	Redox H2O2 prof	MPTP inh
Cc1ccc2sc(N(CCCN(C)C)C(=O)CCS(=O)(=O)c3ccccc3)nc2c1C	63*	-19	/	/	0
CCOc1ccc(CC(=O)NCC2(N3CCCCC3)CCCCC2)cc1	12	0	9	-2	3
COc1ccc(NC(=O)c2cc(-c3cc(Cl)ccc3OC)n[nH]2)c(C)c1	/	/	/	/	-1
Cc1cccc(NC(=S)N=Nc2c(O)[nH]c3ccccc23)c1	64*	-14	97*	0	7
COc1cccc(/C=N/NC(=O)c2cc3cc([N+](=O)[O-])ccc3s2)c1O	23	3	100*	0	8
CCN1CCCC1CNCc1ccccc1OCc1ccc(F)cc1 (centres undefined)	-5	-3	100*	0	1
CCN1C(=O)C(CC(=O)Nc2ccc(OC)cc2)N(CCc2ccc(F)cc2)C1=S (centres undefined)	44	9	40	0	2
CN(C)c1ccc(-n2cccc2/C=C/[N+](=O)[O-])cc1	16	17	97*	-1	-1
COc1ccc(-c2cn(CC[C@@H]3CC[C@H](NC(=O)Cc4ccccn4)[C@@H](CO)O3)nn2)cc1	/	/	/	/	-1
O=[N+]([O-])c1ccc(/C=N/Nc2nc(N3CCCCC3)nc(N3CCCCC3)n2)cc1	9	6	54*	-1	3
C/C(=N/NC(=O)c1ccc(Br)o1)c1cccc(NC(=O)c2ccc(C)o2)c1	-24	2	92*	0	-4
Cc1sc(NC(=O)c2ccco2)c(C(c2cccnc2)N2CCN(C)CC2)c1C (centres undefined)	22	/	9	-4	0
CCN(CC)CCCN(C(=O)c1ccc(Br)cc1)c1nc(-c2ccc(OC)cc2)cs1	35	0	/	/	3
FC(F)(F)c1ccc(CN2C[C@@H]3C(c4ccc(Cl)nc4)C4(c5ccccc5)CC3(C4)[C@H]2c2ccccc2)cc1 (some centres undefined)	19	4	/	/	0
CC1(C(=O)O)CCN1C(=O)COc1ccc(Cl)cc1 (centres undefined)	/	/	/	/	0
Cc1nn(-c2ccccc2)c2c1C(=O)N(Cc1ccccc1)C(=O)C(C)(C)C2	26	/	84*	-3	1
O=C(Cn1sc2ccccc2c1=O)NC12CC3CC(CC(C3)C1)C2	/	-16	100*	0	21
COc1cc(OC)c(OC)cc1/C=C1\CCC/C(=C\c2cc(OC)c(OC)cc2OC)C1=O	59*	-2	/	/	1
Cc1ccc(CNC(=O)C2CCN(S(=O)(=O)c3c(C)noc3/C=C/c3ccco3)CC2)cc1	16	/	93*	-2	-2
COc1ccc(C2CC(=O)c3cnc(N4CCN(Cc5ccccc5)CC4)nc3C2)cc1 (centres undefined)	37	-6	-3	-1	0
CCc1ccc(CNCc2ccc(F)cc2)cc1	0	-7	71*	0	2
COCc1ccc(CN2CCCC(CO)(Cc3cccc(OC)c3)C2)o1 (centres undefined)	39	-4	/	/	2
CCOC1=C2CN(S(=O)(=O)c3ccc(C)cc3)[C@H](c3ccccc3)C[C@@H]2N(S(=O)(=O)c2ccc(C)cc2)[C@H](c2cccs2)C1	/	/	/	/	-1
CCOC(=O)C1=C(C)Nc2nc(SCC)nn2C1c1ccc(OC)cc1 (centres undefined)	2	2	2	0	0
COc1ccc(CCN2C(=O)c3[nH]nc(-c4ccccc4O)c3C2c2cccc(Cl)c2)cc1 (centres undefined)	28	/	100*	3	11
SMILES	T cruzi repl	Lipid droplet	L major viab	Redox H2O2 prof	MPTP inh
COc1ccc(C)c(NC(=O)NCCc2cnc[nH]2)c1	8	0	/	/	-1
Cc1ccccc1Cn1c(=N)n(CC(=O)c2ccco2)c2ccccc21	3	/	86*	2	19
C(=N\Nc1nc(N2CCCC2)nc(N2CCCC2)n1)/c1cccnc1	-7	-12	-2	0	2
COc1ccc(/C(C)=N/N=C2/NC(=O)CC(C(=O)O)S2)cc1 (centres undefined)	-1	-4	-7	0	-1
O=C(CCc1nc2ccccc2s1)OCc1ccccc1	-13	4	56*	/	1
CCCCCCSc1cccc(-c2nc3ccc(Cl)cn3c2NCc2ccccc2)c1	38	/	/	/	3
O=C(CN(Cc1ccccc1Cl)C(=O)c1csnn1)NCc1ccc2c(c1)OCO2	9	-9	/	/	0
CCN(c1ccccc1)S(=O)(=O)c1ccc(Cl)c(NC(=O)CN(C)C2CCN(C)CC2)c1	56*	-1	/	/	2
CN(C)CCSc1nc(-c2ccccc2)nc2c1CCC2	44	36	8	0	-1
O=C(Nc1ccccc1)C1=C[C@@H](c2csc3ccccc23)C[C@@H](OCc2ccc(CO)cc2)O1	52	-2	58*	0	0
O=C1Nc2ccccc2-c2nnnn2C1N1CCCCC1 (centres undefined)	/	/	/	/	0
COc1ccc(OCC(=O)Nc2c3c(nn2C(C)(C)C)CSC3)cc1	4	-14	-3	0	2
COc1ccc(/C=N/NC(N)=S)cc1OC(=O)c1cccc2ccccc12	?	/	99*	2	1
CCOC(=O)C1(Cc2ccccc2)CCCN(Cc2ccncc2)C1 (centres undefined)	14	-22	6	0	-2
O=C1CC(N2CCN(Cc3ccc4c(c3)OCO4)CC2)C(=O)N1c1cccc2ccccc12 (centres undefined)	-15	3	62*	0	7
COC(=O)C1=CN(c2ccc(C)cc2)C(N)=C(C#N)C1c1ccccc1F (centres undefined)	/	/	/	/	2
CC(O)[C@H]1CNC(=O)C(=O)N1CCc1cc(C(F)(F)F)cc(C(F)(F)F)c1 (some centres undefined)	-17	-20	/	/	-1
CCOC(=O)c1c(-c2ccccc2)oc2ccc(O)c(CN(C)C)c12	26	/	100*	0	0
CN(Cc1ccc(F)cc1)C(=O)c1cccc(OC2CCN(C3CCCC3)CC2)c1	35	-2	93*	-3	1
CCOC(=O)C1(Cc2ccccc2C(F)(F)F)CCN(C(C)CSC)CC1 (centres undefined)	36	-4	76*	-1	4
O=C(Nc1ccc(Cl)cc1)Nc1ccc(S(=O)(=O)Nc2ncccn2)cc1	-14	-2	0	0	-1
COc1ccc(CCN2C(=O)CC(Cc3ccc(Br)cc3)C2=O)cc1OC (centres undefined)	5	-8	56*	-1	0
CCOC(=O)c1nc2c(ccc3ccccc32)cc1C	12	1	/	/	3
O=C(Cn1cncn1)c1ccc(F)cc1F	-13	-12	-8	0	-1
OCCC1CN(Cc2nc3ccccc3s2)CCN1CCc1ccccc1 (centres undefined)	27	0	84*	-1	4
SMILES	T cruzi repl	Lipid droplet	L major viab	Redox H2O2 prof	MPTP inh
CC(C)N(Cc1ccccc1)CC(O)COc1ccc(S(=O)(=O)N2CCOCC2)cc1Cl (centres undefined)	18	-1	100*	0	-4
Cn1c(/C=N/Nc2nc3ccccc3[nH]2)nc2ccccc21	51	-15	101*	-2	1
CCc1ccc(NC(=O)CC2C(=O)N(c3ccc(C)cc3)C(=O)N2CCc2ccncc2)cc1 (centres undefined)	29	18	51*	0	3
CCC(=O)N1CCN(c2ccc(NC(=S)NC(=O)c3ccc(OC)c([N+](=O)[O-])c3)cc2)CC1	3	2	53*	0	-1
COc1ccc(S(=O)(=O)C(C#N)c2nc3ccccc3nc2N2CCC(C)CC2)cc1 (centres undefined)	8	/	/	/	/
c1ccc2sc(Sc3ncnc4sccc34)nc2c1	39	9	69*	0	1
